How the values were obtained:
Format in all cases: functional
HT-29 = experiment: Antiproliferative activity against human HT-29 cells after 48 hrs by SRB assay; details: HT-29, 48 h
Summary of the method: (§1)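 NCI60 panel in RPMI 1640 with 5% FBS and 2 mM L-glutamine. Cells were plated at 5000–40,000/well by doubling time, held 24 h, then time-zero plates were TCA-fixed. Five concentrations (10-fold or half-log dilutions of DMSO stocks) were applied for 48 h at 37 °C, 5% CO2. Cells were fixed with cold TCA (10% final adherent, 16% suspension) and stained with 0.4% SRB. Bound dye was dissolved in 10 mM Tris and read at 515 nm. GI50, TGI and LC50 were calculated per line.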

HL-60(TB) = experiment: Antitumor activity against human HL-60(TB) cells after 48 hrs by SRB assay; details: HL-60, 48 h
Summary of the method: (§2)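 NCI60 screen: cells grown in RPMI 1640 with 5% FBS and 2 mM L-glutamine, plated at 5000–40,000 cells/well by doubling time, preincubated 24 h at 37 °C with 5% CO2. Compounds were diluted from DMSO stocks and given for 48 h, at five concentrations for dose response. A time-zero plate was TCA-fixed. Cells were TCA-fixed, stained with 0.4% SRB and read at 515 nm, with growth expressed relative to untreated controls.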

NCI-H522 = experiment: Antitumor activity against human NCI-H522 cells after 48 hrs by SRB assay; details: NCI-H522, 48 h; summary of the method: as §1
OVCAR-4 = experiment: Antitumor activity against human OVCAR4 cells after 48 hrs by SRB assay; details: OVCAR-4, 48 h; summary of the method: as §1
UACC-257 = experiment: Cytotoxicity against human UACC257 cells assessed as cellular growth at 10 uM after 48 hrs by SRB assay
Summary of the method: (§3)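 NCI-60 panel lines grown in RPMI 1640 with 5% FBS and 2 mM L-glutamine. Plated at 5000–40,000 cells/well and preincubated 24 h at 37 °C, 5% CO₂, with time-zero plates fixed in TCA. Compounds, dissolved in DMSO and diluted in medium, were applied for 48 h. Cells were TCA-fixed (10% final for adherent, 16% for suspension) and stained with 0.4% SRB in 1% acetic acid. Dye was solubilised in 10 mM Tris base and read at 515 nm; growth was expressed as a percentage of untreated control.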

SNB-75 = experiment: Antitumor activity against human SNB75 cells after 48 hrs by SRB assay; details: SNB-75, 48 h
Summary of the method: (§4)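 NCI60 panel cells grown in RPMI 1640 with 5% FBS and 2 mM L-glutamine, plated at 5000–40,000 cells/well and preincubated 24 h at 37 °C, 5% CO₂. Compound was added from DMSO at five concentrations, 10-fold or 1/2 log dilutions, then incubated 48 h.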

T47D = experiment: Antitumor activity against human T47D cells after 48 hrs by SRB assay; summary of the method: as §4
UACC-62 = experiment: Antitumor activity against human UACC62 cells after 48 hrs by SRB assay; details: UACC-62, 48 h; summary of the method: as §4
SF-268 [1] = experiment: Antitumor activity against human SF268 cells after 48 hrs by SRB assay; details: SF-268, 48 h; summary of the method: as §1
MOLT-4 = experiment: Cytotoxicity against human MOLT4 cells assessed as cellular growth at 10 uM after 48 hrs by SRB assay; summary of the method: as §3
NCI-H460 [2] = experiment: Antitumor activity against human NCI-H460 cells after 48 hrs by SRB assay; details: NCI-H460, 48 h; summary of the method: as §1
SN12C = experiment: Cytotoxicity against human SN12C cells assessed as cellular growth at 10 uM after 48 hrs by SRB assay; summary of the method: as §3
HOP-62 = experiment: Antitumor activity against human HOP62 cells after 48 hrs by SRB assay; details: HOP-62, 48 h; summary of the method: as §1
NCI-H226 [3] = experiment: Cytotoxicity against human NCI-H226 cells assessed as cellular growth at 10 uM after 48 hrs by SRB assay; summary of the method: as §3
NCI-H460 [4] = experiment: Cytotoxicity against human NCI-H460 cells assessed as cellular growth at 10 uM after 48 hrs by SRB assay; summary of the method: as §3
COLO 205 = experiment: Antitumor activity against human COLO205 cells after 48 hrs by SRB assay; details: COLO 205, 48 h; summary of the method: as §1
[5] = Cytotoxicity against human NCI60 cells assessed as cellular growth at 10 uM after 48 hrs by SRB assay relative to untreated control; summary of the method: as §3
SF-268 [6] = experiment: Cytotoxicity against human SF268 cells assessed as cellular growth at 10 uM after 48 hrs by SRB assay; summary of the method: as §3
NCI-H226 [7] = experiment: Antitumor activity against human NCI-H226 cells after 48 hrs by SRB assay; details: NCI-H226, 48 h; summary of the method: as §1
BT-549 = experiment: Antitumor activity against human BT549 cells after 48 hrs by SRB assay; details: BT-549, 48 h; summary of the method: as §2
KM12 = experiment: Antitumor activity against human KM12 cells after 48 hrs by SRB assay; details: KM12, 48 h; summary of the method: as §1
[8] = read-out: pLC50 (the source's name) (converted)
[9] = read-out: LC50 (the source's name)

## COc1cc(/C(=C2\O[C@@H]([C@H]3COC(C)(C)O3)[C@H]3OC(C)(C)O[C@@H]23)c2ccc3ccccc3c2)cc(OC)c1OC
HT-29
  LC50 (50% net cell kill): > 100 µM
HT-29; read-out: GI50
  GI50: 6 µM
HT-29; read-out: TGI
  TGI: > 100 µM
HT-29; read-out: pGI50 (converted)
  GI50: 6.03 µM
HT-29; [8]
  CC50: > 100 µM
HT-29; read-out: pTGI (converted)
  TGI: > 100 µM
HL-60(TB); read-out: GI50
  GI50: 74.9 µM
HL-60(TB); [9]
  CC50: > 100 µM
HL-60(TB); read-out: TGI
  TGI: > 100 µM
HL-60(TB); read-out: pGI50 (converted)
  GI50: 74.1 µM
HL-60(TB); [8]
  CC50: > 100 µM
HL-60(TB); read-out: pTGI (converted)
  TGI: > 100 µM
NCI-H522
  GI50: 2.26 µM
  TGI: 6.54 µM
NCI-H522; [9]
  CC50: > 100 µM
OVCAR-4; read-out: GI50
  GI50: 2.82 µM
OVCAR-4; [9]
  CC50: > 100 µM
OVCAR-4; read-out: TGI
  TGI: 6.02 µM
OVCAR-4; read-out: pGI50 (converted)
  GI50: 14.1 µM
OVCAR-4; [8]
  CC50: > 100 µM
OVCAR-4; read-out: pTGI (converted)
  TGI: 11 µM
UACC-257
  Activity: 45.86%
SNB-75
  GI50: 2.89 µM
  TGI: 7.44 µM
SNB-75; [9]
  CC50: > 100 µM
T47D; read-out: GI50
  GI50: 3.45 µM
T47D; [9]
  CC50: > 100 µM
T47D; read-out: TGI
  TGI: 40.6 µM
T47D; read-out: pGI50 (converted)
  GI50: 3.47 µM
T47D; [8]
  CC50: > 100 µM
T47D; read-out: pTGI (converted)
  TGI: 40.7 µM
UACC-62; read-out: GI50
  GI50: 7.13 µM
UACC-62; [9]
  CC50: > 100 µM
UACC-62; read-out: TGI
  TGI: 67.9 µM
UACC-62; read-out: pGI50 (converted)
  GI50: 3.31 µM
UACC-62; [8]
  CC50: > 100 µM
UACC-62; read-out: pTGI (converted)
  TGI: 67.6 µM
SF-268 [1]
  LC50 (concentration killing 50% of cells relative to time zero): > 100 µM
SF-268 [1]; read-out: GI50
  GI50: 3.13 µM
SF-268 [1]; read-out: TGI
  TGI: 15.9 µM
SF-268 [1]; read-out: pGI50 (converted)
  GI50: 3.09 µM
SF-268 [1]; [8]
  CC50: > 100 µM
SF-268 [1]; read-out: pTGI (converted)
  TGI: > 100 µM
MOLT-4
  Activity: 62.4%
NCI-H460 [2]; read-out: GI50
  GI50: 4.1 µM
NCI-H460 [2]; [9]
  CC50: > 100 µM
NCI-H460 [2]; read-out: TGI
  TGI: > 100 µM
NCI-H460 [2]; read-out: pGI50 (converted)
  GI50: 4.07 µM
NCI-H460 [2]; [8]
  CC50: > 100 µM
NCI-H460 [2]; read-out: pTGI
  TGI: > 100 µM
SN12C
  Activity: 24.83%
HOP-62
  GI50: 9.78 µM
  TGI: 31.4 µM
HOP-62; [9]
  CC50: 99.8 µM
NCI-H226 [3]
  Activity: 66.92%
NCI-H460 [4]
  Activity: 43.38%
COLO 205; read-out: GI50
  GI50: 6.97 µM
COLO 205; [9]
  CC50: > 100 µM
COLO 205; read-out: TGI
  TGI: > 100 µM
COLO 205; read-out: pGI50 (converted)
  GI50: 6.92 µM
COLO 205; [8]
  CC50: > 100 µM
COLO 205; read-out: pTGI (converted)
  TGI: > 100 µM
[5]
  Activity: 30%
SF-268 [6]
  Activity: -16.94%
NCI-H226 [7]; read-out: GI50
  GI50: 3.49 µM
NCI-H226 [7]; [9]
  CC50: > 100 µM
NCI-H226 [7]; read-out: TGI
  TGI: 60 µM
NCI-H226 [7]; read-out: pGI50 (converted)
  GI50: 3.47 µM
NCI-H226 [7]; [8]
  CC50: > 100 µM
NCI-H226 [7]; read-out: pTGI (converted)
  TGI: 60.3 µM
BT-549; [9]
  CC50: > 100 µM
BT-549; read-out: pGI50 (converted)
  GI50: 3.24 µM
BT-549; [8]
  CC50: > 100 µM
BT-549; read-out: pTGI (converted)
  TGI: 8.13 µM
KM12
  GI50: 6 µM
  LC50: > 100 µM
  TGI: > 100 µM

Reference: ChEMBL document CHEMBL1828575, “Design, synthesis and antiproliferative activities of biarylolefins based on polyhydroxylated and carbohydrate scaffolds” (Eur J Med Chem, 2011)
